Calls of active or inactive are those of the source. The rule behind the calls is not given here.
Key:
MRC5 [1] = assay: Cytotoxicity in human MRC5 cells assessed as reduction in cell survival incubated for 72 hrs by MTS assay; type: cell-based; details: MRC5, 72 h
Summary of the method: (§1)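 Nonmalignant MRC-5 lung fibroblasts in supplemented E-MEM (10% FBS, glutamine, NEAA, pyruvate, bicarbonate) at 37 °C, 5% CO2. Seeded at 4000 cells/well and allowed 24 h to adhere. Exposed to ranging concentrations for 24 or 72 h. MTS added for 1 h, absorbance at 485 nm. Survival normalised to 1% DMSO and 0.5% Triton X-100 controls. Triplicates, three independent experiments.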

A2058 [2] = assay: Cytotoxicity in human A2058 cells assessed as reduction in cell survival incubated for 72 hrs by MTS assay; type: functional, cell-based; details: A2058, 72 h
Summary of the method: (§2)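 A2058 human melanoma cells grown in D-MEM with 10% FBS and L-alanyl-L-glutamine at 37 °C, 5% CO2. Seeded at 2000 cells/well and allowed to adhere 24 h. Exposed to a range of concentrations for 4, 24, 48 or 72 h. MTS added for 1 h, then absorbance read at 485 nm. Survival normalised to 1% DMSO (negative) and 0.5% Triton X-100 (positive) controls. Triplicate wells, three independent experiments.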

MCF7 [3] = assay: Cytotoxicity in human MCF7 cells assessed as reduction in cell survival incubated for 72 hrs by MTS assay; type: functional, cell-based; details: MCF7, 72 h
Summary of the method: (§3)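 MCF-7 breast adenocarcinoma cells in E-MEM with 10% FBS, L-alanyl-L-glutamine, nonessential amino acids, sodium pyruvate and sodium bicarbonate at 37 °C, 5% CO2. Plated at 2000 cells/well and left 24 h, then treated 72 h across a concentration range. MTS for 1 h, read at 485 nm. Survival relative to 1% DMSO and 0.5% Triton X-100 controls. IC50 by regression on eight concentrations. Three independent experiments, mean ± SD.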

HT-29 [4] = assay: Cytotoxicity in human HT-29 cells assessed as reduction in cell survival incubated for 72 hrs by MTS assay; type: functional, cell-based; details: HT-29, 72 h
Summary of the method: (§4)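 HT-29 colon adenocarcinoma cells kept in RPMI with 10% FBS and L-alanyl-L-glutamine at 37 °C, 5% CO2. Seeded at 2000 cells/well and left 24 h before 72 h exposure to various concentrations. MTS reagent for 1 h, then absorbance at 485 nm. Survival scaled between 1% DMSO and 0.5% Triton X-100 controls. IC50 from eight concentration points. Means ± SD of three independent determinations.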

A2058 [5] = assay: Cytotoxicity in human A2058 cells assessed as reduction in cell survival incubated for 24 hrs by MTS assay; type: functional, cell-based; details: A2058, 24 h; summary of the method: as §2
A2058 [6] = assay: Cytotoxicity in human A2058 cells assessed as reduction in cell survival incubated for 48 hrs by MTS assay; type: functional, cell-based; details: A2058, 48 h; summary of the method: as §2
A2058 [7] = assay: Cytotoxicity in human A2058 cells assessed as reduction in cell survival at 0.313 to 10 uM incubated for 4 hrs by MTS assay; type: functional, cell-based; summary of the method: as §2
HT-29 [8] = assay: Cytotoxicity in human HT-29 cells assessed as reduction in cell survival by MTS assay; type: functional, cell-based; details: TDE = time-dependent effect; summary of the method: as §4
MRC5 [9] = assay: Cytotoxicity in human MRC5 cells assessed as reduction in cell survival by MTS assay; type: cell-based; details: TDE = time-dependent effect; summary of the method: as §1
MRC5 [10] = assay: Cytotoxicity in human MRC5 cells assessed as reduction in cell survival incubated for 24 hrs by MTS assay; type: cell-based; details: MRC5, 24 h; summary of the method: as §1
MCF7 [11] = assay: Cytotoxicity in human MCF7 cells assessed as reduction in cell survival by MTS assay; type: functional, cell-based; details: TDE = time-dependent effect; summary of the method: as §3
A2058 [12] = assay: Cytotoxicity in human A2058 cells assessed as reduction in cell survival by MTS assay; type: functional, cell-based; details: TDE = time-dependent effect; summary of the method: as §2

| Structure (SMILES) | IC50 (MRC5 [1]) [µM] | IC50 (A2058 [2]) [µM] | IC50 (MCF7 [3]) [µM] | IC50 (HT-29 [4]) [µM] | IC50 (A2058 [5]) [µM] | IC50 (A2058 [6]) [µM] | Activity (A2058 [7]) | Activity (HT-29 [8]) | Activity (MRC5 [9]) | IC50 (MRC5 [10]) [µM] | Activity (MCF7 [11]) | Activity (A2058 [12]) |
| --- | --- | --- | --- | --- | --- | --- | --- | --- | --- | --- | --- | --- |
| CC1(C)[C@@H](Cl)C[C@]23[C@@H]4CC(=O)N2C=CC2=NC(=O)N[C@@]21N3c1cc(Br)ccc14 | 30 | 20 | 23 | 21 | – | – | – | – | – | – | – | – |
| CO[C@H]1[C@H](O)C2=NC(=O)N[C@@]23N2c4cc(Br)c(Br)c(Br)c4[C@H]4CC(=O)N1[C@]42C[C@H](Cl)C3(C)C | > 50 | > 50 | > 50 | > 50 | – | – | – | – | – | – | – | – |
| CC1(C)[C@@H](Cl)C[C@]23[C@@H]4CC(=O)N2C=CC2=NC(=O)N[C@@]21N3c1cc(Br)c(Br)c(Br)c14 | 2.7 | 1.4 | 2.1 | 1.9 | 2.8 | 1.8 | inactive | Tde | Tde | > 10 | Tde | Tde |
| CC1(C)[C@@H](Cl)C[C@]23[C@@H]4CC(=O)N2C=CC2=NC(=O)N[C@@]21N3c1cc(Br)c(Br)cc14 | 5.3 | 2.7 | 2.4 | 2.5 | – | – | – | – | – | – | – | – |
| CC1(C)[C@@H](Cl)C[C@]23[C@@H]4CC(=O)N2C=CC2=NC(=O)N[C@@]21N3c1cc(Br)cc(Br)c14 | 9.6 | 6.7 | 8.5 | 10 | – | – | – | – | – | – | – | – |
